The nature of data set [1]: Drug uptake in human intestine at 5 mg, po. In kind it is ADME, tissue-based. As to conditions: in vivo; call rule not given here.
The target in data set [2] is ATP-binding cassette sub-family C member 2 (Homo sapiens, UniProt Q92887). In words: Inhibition of human MRP2 expressed in MDCK2 cells assessed as reduction of [3H]E217betaG substrate transport up to 100 uM by liquid scintillation counting. It is filed as ADME, cell-based. As to conditions: mdck-ii. The method in brief:
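Membrane vesicles made from MDCKII cells expressing BCRP or MRP2, and from parental cells (1 μg/μL protein). Run in Tris-sucrose buffer, pH 7.4, with 10 mM MgCl2, creatine phosphokinase and ATP, or AMP as control. Substrates: 0.035 μM [3H]E-sul for BCRP, 2 min; 0.033 μM [3H]E217βG for MRP2, 5 min; both at 37 °C. Stopped ice-cold, filtered, and counted by scintillation.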

Chain of ATP-binding cassette sub-family C member 2 (Q92887 whole entry): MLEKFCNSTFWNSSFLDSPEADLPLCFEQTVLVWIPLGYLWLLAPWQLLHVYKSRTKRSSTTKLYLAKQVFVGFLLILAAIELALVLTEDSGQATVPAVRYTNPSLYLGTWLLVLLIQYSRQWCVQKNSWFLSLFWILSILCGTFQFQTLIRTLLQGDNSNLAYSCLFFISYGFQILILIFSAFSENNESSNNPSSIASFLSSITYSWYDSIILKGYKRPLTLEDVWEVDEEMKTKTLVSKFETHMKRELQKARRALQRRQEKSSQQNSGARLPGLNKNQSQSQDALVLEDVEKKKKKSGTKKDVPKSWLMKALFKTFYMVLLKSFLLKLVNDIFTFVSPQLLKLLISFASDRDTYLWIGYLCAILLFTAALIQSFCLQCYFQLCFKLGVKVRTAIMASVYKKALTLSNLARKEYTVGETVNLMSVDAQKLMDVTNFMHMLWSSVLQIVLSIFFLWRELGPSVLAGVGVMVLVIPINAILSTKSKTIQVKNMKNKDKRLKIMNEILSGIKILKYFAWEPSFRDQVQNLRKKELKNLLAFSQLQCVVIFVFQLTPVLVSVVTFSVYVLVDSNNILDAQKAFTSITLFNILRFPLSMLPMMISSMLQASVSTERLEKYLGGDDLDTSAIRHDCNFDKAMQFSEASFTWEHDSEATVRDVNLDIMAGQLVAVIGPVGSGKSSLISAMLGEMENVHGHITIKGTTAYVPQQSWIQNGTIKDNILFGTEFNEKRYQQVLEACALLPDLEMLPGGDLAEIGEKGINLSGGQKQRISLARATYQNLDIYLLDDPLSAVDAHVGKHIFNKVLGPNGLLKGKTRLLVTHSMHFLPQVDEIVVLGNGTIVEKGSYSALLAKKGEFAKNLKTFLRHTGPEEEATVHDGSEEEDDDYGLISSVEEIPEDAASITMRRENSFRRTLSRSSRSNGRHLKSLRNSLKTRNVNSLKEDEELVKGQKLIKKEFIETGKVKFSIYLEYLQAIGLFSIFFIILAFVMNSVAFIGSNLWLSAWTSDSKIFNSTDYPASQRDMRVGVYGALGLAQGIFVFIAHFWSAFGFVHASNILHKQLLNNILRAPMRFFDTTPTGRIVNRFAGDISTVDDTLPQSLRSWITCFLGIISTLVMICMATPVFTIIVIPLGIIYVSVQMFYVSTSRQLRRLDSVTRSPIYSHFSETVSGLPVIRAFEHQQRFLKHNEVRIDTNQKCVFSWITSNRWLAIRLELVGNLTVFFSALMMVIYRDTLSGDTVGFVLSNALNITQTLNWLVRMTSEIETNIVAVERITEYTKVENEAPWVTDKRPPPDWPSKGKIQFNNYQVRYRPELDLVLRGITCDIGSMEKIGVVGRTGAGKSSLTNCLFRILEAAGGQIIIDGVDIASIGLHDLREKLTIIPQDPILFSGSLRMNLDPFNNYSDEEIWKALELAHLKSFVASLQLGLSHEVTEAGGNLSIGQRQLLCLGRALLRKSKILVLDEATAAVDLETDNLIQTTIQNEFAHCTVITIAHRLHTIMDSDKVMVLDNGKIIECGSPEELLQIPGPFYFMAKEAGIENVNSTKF

In the case of `CC#CCn1c(N2CCC[C@@H](N)C2)nc2c1c(=O)n(Cc1nc(C)c3ccccc3n1)c(=O)n2C` [LINAGLIPTIN], in data set [1], the Drug uptake worked out at 42.3 µM. The “inhibition (INH)” value in data set [2] is listed as “Not Active”.

For the origin of these results see ChEMBL document CHEMBL3525903 (Drug Metab Dispos, 2013).
